Assays:
[1] = test system: K562 cells; test: Cytotoxicity / viable cell count in K562 leukemic cells; type: cell-based, human
[2] = test system: ID1 protein in K562 cells; test: Western blot of USP1 and ID1 protein levels in K562 cells; type: cell-based, human; details: for USP1 and ID1 protein levels: Western blot, 24 hrs (Pimozide 48 hrs)
[3] = test system: primary human cord blood CD34+ cells; test: Growth of normal cord blood CD34+ cells; type: cell-based; details: Supplementary figure 5
[4] = test system: K562 xenograft; test: K562 mouse xenograft; type: in vivo, athymic nude mice; details: 15 mg/kg daily ip, nude mice
How it was run: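 Athymic nude mice aged 6–8 weeks were injected subcutaneously in the flank with 5 × 10^6 K562 cells mixed 1:1 with matrigel. At […] tumor size, mice received 15 mg/kg daily ip in 2% DMSO + 0.3% tartaric acid, or vehicle alone (n=10 per group). Tumor volume was calculated as width² × length/2 and compared by […] t-test.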

[5] = test system: K562 cells; test: Apoptosis; type: cell-based, human; details: 24 hrs (Pimozide 48 hrs)
[6] = test system: MOLM14, OCI-AML3, U937 and SK-NO1; test: Cytotoxicity in AML cell lines; type: cell-based, human; details: 24 hrs
[7] = test system: primary AML bone marrow and peripheral blood cells; test: Cytotoxicity in primary AML patient cells; type: cell-based, human; details: 48-72 hrs
How it was run: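 Fresh bone marrow and peripheral blood were taken from AML patients, and mononuclear cells were harvested. These were cultured in triplicate with test compound or DMSO for 48–72 h, and viability was determined. Data come from 3 patient samples, shown as mean ± SEM.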

[8] = test system: Ub-FANCD2; test: Western blot of Ub-FANCD2, Ub-FANCI, Ub-PCNA levels; type: cell-based, human; details: supplementary figure 6
[9] = test system: K562 cells; test: Benzidine staining differentiation of K562 cells; type: cell-based, human; details: low dose, 5 days
[10] = test system: U2OS-DRGFP cells; test: DR-GFP homologous recombination reporter; type: cell-based, human; details: 24 h treatment
How it was run: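 U2OS-DRGFP cells carry a single chromosomally integrated copy of the HR substrate and were grown in DMEM with 10% FBS. DSBs were induced by I-SceI expression after plasmid transfection. After 24 h, cells were exposed to test compound for 24 h. The percentage of viable GFP-positive cells was measured by FACS and normalized to the solvent vehicle group.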

[11] = test system: native USP1/UAF1 complex; test: HA-Ub-VS competition assay on native USP1 in cell extracts; type: cell-based, human; details: K562 cells treated 24 hrs (SJB2-043 1 μM); Ub-Aldehyde 5 μM added to extract
How it was run: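 K562 cells were treated with test compound or DMSO for 24 h. Cell extracts were then incubated with 0.5 μM final HA-Ub-vinylsulfone for 45 min at 30 °C. As a control, an aliquot of untreated extract was pretreated with 5 μM ubiquitin-aldehyde before probe addition. Samples were immunoblotted with anti-HA and anti-USP1 antibodies.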

Chain of native USP1/UAF1 complex (O94782 1-671 limits assumed): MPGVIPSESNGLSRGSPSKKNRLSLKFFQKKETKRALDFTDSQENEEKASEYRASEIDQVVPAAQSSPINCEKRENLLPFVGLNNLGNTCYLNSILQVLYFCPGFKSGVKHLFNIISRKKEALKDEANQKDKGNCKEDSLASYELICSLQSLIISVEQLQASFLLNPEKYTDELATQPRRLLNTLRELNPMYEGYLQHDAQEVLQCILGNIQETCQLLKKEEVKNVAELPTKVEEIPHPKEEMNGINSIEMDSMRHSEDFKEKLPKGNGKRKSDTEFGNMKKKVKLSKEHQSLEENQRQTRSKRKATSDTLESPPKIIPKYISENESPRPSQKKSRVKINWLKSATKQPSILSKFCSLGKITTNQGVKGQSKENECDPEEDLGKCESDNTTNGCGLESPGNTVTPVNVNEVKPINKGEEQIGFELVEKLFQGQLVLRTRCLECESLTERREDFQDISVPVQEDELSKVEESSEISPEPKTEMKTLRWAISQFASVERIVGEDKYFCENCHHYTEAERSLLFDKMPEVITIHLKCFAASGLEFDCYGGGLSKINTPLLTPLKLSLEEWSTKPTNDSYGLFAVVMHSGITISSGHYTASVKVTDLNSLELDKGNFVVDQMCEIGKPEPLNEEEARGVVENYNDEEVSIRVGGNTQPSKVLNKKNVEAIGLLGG
Chain of native USP1/UAF1 complex (Q8TAF3 whole entry, further chain): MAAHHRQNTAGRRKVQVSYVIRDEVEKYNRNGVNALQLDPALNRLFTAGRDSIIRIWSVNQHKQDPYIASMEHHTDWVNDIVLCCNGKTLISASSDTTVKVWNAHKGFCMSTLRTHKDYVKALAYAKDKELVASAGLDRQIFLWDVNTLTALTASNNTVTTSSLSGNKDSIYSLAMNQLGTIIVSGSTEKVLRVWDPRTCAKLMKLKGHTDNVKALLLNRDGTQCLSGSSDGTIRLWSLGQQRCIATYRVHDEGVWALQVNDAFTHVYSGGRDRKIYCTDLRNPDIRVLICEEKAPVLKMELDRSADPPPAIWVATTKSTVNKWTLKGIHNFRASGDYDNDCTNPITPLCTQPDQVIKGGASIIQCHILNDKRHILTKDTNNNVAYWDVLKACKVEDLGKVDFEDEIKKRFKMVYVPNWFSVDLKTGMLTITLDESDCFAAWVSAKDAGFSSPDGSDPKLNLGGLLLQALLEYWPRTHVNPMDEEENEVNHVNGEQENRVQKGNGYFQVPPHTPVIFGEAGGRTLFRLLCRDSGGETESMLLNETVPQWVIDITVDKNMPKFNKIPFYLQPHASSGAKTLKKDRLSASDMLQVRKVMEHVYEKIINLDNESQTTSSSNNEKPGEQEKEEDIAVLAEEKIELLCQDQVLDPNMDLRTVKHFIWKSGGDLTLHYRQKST

Molecule: O=c1[nH]c2ccccc2n1C1CCN(CCCC(c2ccc(F)cc2)c2ccc(F)cc2)CC1 [Pimozide, reference compound]
- K562 cell growth ([1]; 48 hrs): dose-dependent inhibition of K562 cell growth
- USP1 and ID1 protein levels [2]: promoted ID1 degradation
- effect on normal human cord blood CD34+ cells [3]: tolerated at high micromolar doses
- tumor growth in K562 xenograft [4]: modest inhibition of tumor growth
- apoptosis of K562 cells [5]: induction of apoptosis

Molecule: O=C1c2ccccc2C(=O)c2oc(-c3ccccc3)nc21 [SJB2-043]
- EC50 ([1]; read-out: EC50, decrease in the number of viable K562 cells, 24 hrs, ± 0.08 (95% Confidence Limits)): ~1070 nM
- USP1/ID1 degradation, time course ([2]; 2 μM, 18 hrs or 26 hrs): complete degradation of USP1/ID1
- USP1 and ID1 protein levels [2]: dose-dependent decrease in USP1 levels and a concomitant degradation of ID1 protein
- cytotoxicity in AML cell lines [6]: dose-dependent cytotoxicity and concomitant ID1 degradation
- cytotoxicity on primary AML bone marrow and peripheral blood cells [7]: dose-dependent cytotoxicity
- effect on normal human cord blood CD34+ cells [3]: did result in growth inhibition
- levels of Ub-FANCD2 / Ub-PCNA [8]: increased the level of Ub-FANCD2
- apoptosis of K562 cells [5]: induced apoptosis of K562 cells in a dose-dependent manner
- differentiation of K562 cells [9]: activated differentiation of K562 cells into hemoglobin-expressing erythroid cells

Molecule: O=C1c2ccccc2C(=O)c2oc(-c3cccnc3)nc21 [SJB3-019A]
- potency relative to SJB2-043 in cytoxicity in K562 cells ([1]; K562 cells): 5 times
- potency relative to SJB2-043 in promoting ID1 degradation [2]: 5 times
- gene conversion / HR activity [10]: decreased the HR activity
- levels of Ub-FANCD2 / Ub-PCNA [8]: increased the levels of Ub-FANCD2 and Ub-PCNA

Molecule: Ub-aldehyde
- Ub-VS labeling of native USP1 [11]: complete loss of USP1-Ub-VS conjugates

Reference: PMC4089878 (Molecular cancer therapeutics, 2013)
